Measurements reported in ChEMBL document CHEMBL3779892, “Increasing the binding affinity of VEGFR-2 inhibitors by extending their hydrophobic interaction with the active site: Design, synthesis and biological evaluation of 1-substituted-4-(4-methoxybenzyl)phthalazine derivatives” (Eur J Med Chem, 2016).

Key:
Assay type in all cases: functional
MDA-MB-468 = assay: Growth inhibition of human MDA-MB-468 cells at 10 uM after 48 hrs by sulforhodamine B assay; settings: MDA-MB-468, 48 h, read-out: GI
Method in brief: (§1)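 Run at NCI on the 60-line panel. Cells grown in RPMI 1640 with 5% FBS and 2 mM L-glutamine, plated at 5000–40,000 cells/well by doubling time, and held 24 h at 37 °C before dosing. Drug (DMSO stock) given at a single final 10 µM in triplicate wells for 48 h. Adherent cells fixed with cold TCA (10% final), suspension cells with 16% TCA. SRB stain read at 515 nm. Percent growth from Tz, C and Ti.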

MDA-MB-231 = assay: Growth inhibition of human MDA-MB-231 cells at 10 uM after 48 hrs by sulforhodamine B assay; settings: MDA-MB-231, 48 h, read-out: GI; method in brief: as §1
CCRF-CEM = assay: Growth inhibition of human CCRF-CEM cells at 10 uM after 48 hrs by sulforhodamine B assay; settings: read-out: GI; method in brief: as §1
K562 = assay: Growth inhibition of human K562 cells at 10 uM after 48 hrs by sulforhodamine B assay; settings: K562, 48 h, read-out: GI; method in brief: as §1
SR = assay: Growth inhibition of human SR cells at 10 uM after 48 hrs by sulforhodamine B assay; settings: read-out: GI
Method in brief: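 NCI-60 screen. Cells were grown in RPMI 1640 with 5% FBS and 2 mM L-glutamine, plated at 5000–40,000 cells/well and held 24 h at 37 °C, 5% CO2. Single 10 µM final dose from DMSO stock, triplicate wells, 48 h. Settled cells were fixed with 80% TCA (16% final) and stained with 0.4% SRB. Dye was solubilized in 10 mM Tris and read at 515 nm. Growth was calculated against time-zero and untreated wells.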

A549 = assay: Growth inhibition of human A549 cells at 10 uM after 48 hrs by sulforhodamine B assay; settings: A549, 48 h, read-out: GI; method in brief: as §1
[1] = Growth inhibition of human HOP92 cells at 10 uM after 48 hrs by sulforhodamine B assay; settings: HOP-92, 48 h, read-out: GI; method in brief: as §1
NCI-H226 = assay: Growth inhibition of human NCI-H226 cells at 10 uM after 48 hrs by sulforhodamine B assay; settings: NCI-H226, 48 h, read-out: GI; method in brief: as §1
NCI-H23 = assay: Growth inhibition of human NCI-H23 cells at 10 uM after 48 hrs by sulforhodamine B assay; settings: NCI-H23, 48 h, read-out: GI; method in brief: as §1
NCI-H460 = assay: Growth inhibition of human NCI-H460 cells at 10 uM after 48 hrs by sulforhodamine B assay; settings: NCI-H460, 48 h, read-out: GI; method in brief: as §1
NCI-H522 = assay: Growth inhibition of human NCI-H522 cells at 10 uM after 48 hrs by sulforhodamine B assay; settings: NCI-H522, 48 h, read-out: GI; method in brief: as §1
HT-29 = assay: Growth inhibition of human HT-29 cells at 10 uM after 48 hrs by sulforhodamine B assay; settings: HT-29, 48 h, read-out: GI; method in brief: as §1
KM12 = assay: Growth inhibition of human KM12 cells at 10 uM after 48 hrs by sulforhodamine B assay; settings: KM12, 48 h, read-out: GI; method in brief: as §1
[2] = Growth inhibition of human SW620 cells at 10 uM after 48 hrs by sulforhodamine B assay; settings: SW-620, 48 h, read-out: GI
Method in brief: (§2)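 NCI-60 panel, adherent cells grown in RPMI 1640 with 5% FBS and 2 mM L-glutamine, plated at 5000–40,000 cells/well and preincubated 24 h at 37 °C, 5% CO2. 10 µM final compound from DMSO stock, triplicate wells, 48 h. Fixed with cold TCA (10% final, 60 min, 4 °C) and stained with 0.4% SRB. Absorbance read at 515 nm; growth calculated against time-zero and control wells.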

[3] = Growth inhibition of human SF268 cells at 10 uM after 48 hrs by sulforhodamine B assay; settings: SF-268, 48 h, read-out: GI; method in brief: as §1
[4] = Growth inhibition of human SF295 cells at 10 uM after 48 hrs by sulforhodamine B assay; settings: SF-295, 48 h, read-out: GI; method in brief: as §1
[5] = Growth inhibition of human SNB19 cells at 10 uM after 48 hrs by sulforhodamine B assay; settings: SNB-19, 48 h, read-out: GI; method in brief: as §1
[6] = Growth inhibition of human SNB75 cells at 10 uM after 48 hrs by sulforhodamine B assay; settings: SNB-75, 48 h, read-out: GI; method in brief: as §1
M14 = assay: Growth inhibition of human M14 cells at 10 uM after 48 hrs by sulforhodamine B assay; settings: M14, 48 h, read-out: GI; method in brief: as §1
MDA-MB-435 = assay: Growth inhibition of human MDA-MB-435 cells at 10 uM after 48 hrs by sulforhodamine B assay; settings: MDA-MB-435, 48 h, read-out: GI; method in brief: as §1
SK-MEL-28 = assay: Growth inhibition of human SK-MEL-28 cells at 10 uM after 48 hrs by sulforhodamine B assay; settings: SK-MEL-28, 48 h, read-out: GI; method in brief: as §1
SK-MEL-5 = assay: Growth inhibition of human SK-MEL-5 cells at 10 uM after 48 hrs by sulforhodamine B assay; settings: SK-MEL-5, 48 h, read-out: GI; method in brief: as §1
[7] = Growth inhibition of human UACC62 cells at 10 uM after 48 hrs by sulforhodamine B assay; settings: UACC-62, 48 h, read-out: GI; method in brief: as §2
[8] = Growth inhibition of human OVCAR3 cells at 10 uM after 48 hrs by sulforhodamine B assay; settings: OVCAR-3, 48 h, read-out: GI; method in brief: as §1
[9] = Growth inhibition of human OVCAR5 cells at 10 uM after 48 hrs by sulforhodamine B assay; settings: OVCAR-5, 48 h, read-out: GI; method in brief: as §1
[10] = Growth inhibition of human OVCAR8 cells at 10 uM after 48 hrs by sulforhodamine B assay; settings: OVCAR-8, 48 h, read-out: GI; method in brief: as §1
[11] = Growth inhibition of human NCI-ADR-RES cells at 10 uM after 48 hrs by sulforhodamine B assay; settings: read-out: GI; method in brief: as §1
A498 = assay: Growth inhibition of human A498 cells at 10 uM after 48 hrs by sulforhodamine B assay; settings: A498, 48 h, read-out: GI; method in brief: as §1
ACHN = assay: Growth inhibition of human ACHN cells at 10 uM after 48 hrs by sulforhodamine B assay; settings: read-out: GI; method in brief: as §1
[12] = Growth inhibition of human UO31 cells at 10 uM after 48 hrs by sulforhodamine B assay; settings: UO-31, 48 h, read-out: GI; method in brief: as §2
[13] = Growth inhibition of human PC3 cells at 10 uM after 48 hrs by sulforhodamine B assay; settings: PC-3, 48 h, read-out: GI; method in brief: as §1
[14] = Growth inhibition of human DU145 cells at 10 uM after 48 hrs by sulforhodamine B assay; settings: DU-145, 48 h, read-out: GI; method in brief: as §1
[15] = Growth inhibition of human Hs 578T cells at 10 uM after 48 hrs by sulforhodamine B assay; settings: read-out: GI; method in brief: as §1

Row | SMILES | inhibition of growth at 10 µM (MDA-MB-468) | inhibition of growth at 10 µM (MDA-MB-231) | inhibition of growth at 10 µM (CCRF-CEM) | inhibition of growth at 10 µM (K562) | inhibition of growth at 10 µM (SR) | inhibition of growth at 10 µM (A549) | inhibition of growth at 10 µM [1] | inhibition of growth at 10 µM (NCI-H226) | inhibition of growth at 10 µM (NCI-H23) | inhibition of growth at 10 µM (NCI-H460) | inhibition of growth at 10 µM (NCI-H522) | inhibition of growth at 10 µM (HT-29) | inhibition of growth at 10 µM (KM12) | inhibition of growth at 10 µM [2] | inhibition of growth at 10 µM [3] | inhibition of growth at 10 µM [4] | inhibition of growth at 10 µM [5] | inhibition of growth at 10 µM [6] | inhibition of growth at 10 µM (M14) | inhibition of growth at 10 µM (MDA-MB-435) | also measured
1 | COc1ccc(Cc2nnc(Nc3ccc(NC(=O)Nc4cccc(Cl)c4)cc3)c3ccccc23)cc1 | < 30% | < 30% | 41% | 30% | < 30% | 35% | < 30% | < 30% | < 30% | < 30% | 57% | < 30% | < 30% | < 30% | < 30% | < 30% | < 30% | < 30% | < 30% | < 30% | inhibition of growth at 10 µM (SK-MEL-28): < 30%; inhibition of growth at 10 µM (SK-MEL-5): < 30%; inhibition of growth at 10 µM [7]: < 30%; inhibition of growth at 10 µM [8]: < 30%; inhibition of growth at 10 µM [9]: < 30%; inhibition of growth at 10 µM [10]: < 30%; inhibition of growth at 10 µM [11]: < 30%; inhibition of growth at 10 µM (A498): < 30%; inhibition of growth at 10 µM (ACHN): 39%; inhibition of growth at 10 µM [12]: < 30%; inhibition of growth at 10 µM [13]: 32%; inhibition of growth at 10 µM [14]: < 30%; inhibition of growth at 10 µM [15]: < 30%
2 | COc1ccc(Cc2nnc(Nc3ccc(NC(=O)Nc4ccc(Cl)cc4)cc3)c3ccccc23)cc1 | < 30% | 30% | 42% | < 30% | 40% | 33% | < 30% | < 30% | < 30% | 110% | 43% | 34% | 39% | < 30% | < 30% | 52% | 39% | 49% | 30% | < 30% | inhibition of growth at 10 µM (SK-MEL-28): < 30%; inhibition of growth at 10 µM (SK-MEL-5): < 30%; inhibition of growth at 10 µM [7]: < 30%; inhibition of growth at 10 µM [8]: < 30%; inhibition of growth at 10 µM [9]: < 30%; inhibition of growth at 10 µM [10]: < 30%; inhibition of growth at 10 µM [11]: < 30%; inhibition of growth at 10 µM (A498): 32%; inhibition of growth at 10 µM (ACHN): 46%; inhibition of growth at 10 µM [12]: < 30%; inhibition of growth at 10 µM [13]: 31%; inhibition of growth at 10 µM [14]: < 30%; inhibition of growth at 10 µM [15]: 75%
